{"data": "Measurements of several laboratories", "read-out": "cell growth or viability", "note": "Compare with care: the assays were run in different laboratories."}
{"SMILES": "Cc1nc(Nc2ncc(C(=O)Nc3c(C)cccc3Cl)s2)cc(N2CC[C@H](O)C2)n1", "cell line": "REH", "test": "ATP luminescence", "conditions": "10 µM, 72 h", "endpoint": "inhibition", "value": "32%"}
{"SMILES": "Cc1ncsc1-c1ccc(CNC(=O)[C@@H]2C[C@@H](O)CN2C(=O)[C@@H](NC(=O)COCCOCCOCCNC(=O)C[C@@H]2N=C(c3ccc(Cl)cc3)c3c(sc(C)c3C)-n3c(C)nnc32)C(C)(C)C)cc1", "cell line": "HCC1806", "test": "MTT", "conditions": "6 days", "endpoint": "IC90", "value": "810 nM"}
{"SMILES": "C[C@H](Oc1nccc(-c2noc3c2CCC[C@@]32CCCc3sc(N)c(C#N)c32)n1)[C@@H]1CCCN1C", "cell line": "BaF3", "conditions": "72 h", "endpoint": "EC50", "value": "42 nM"}
{"SMILES": "Cc1ccc(CN2C(=O)C(=Nc3cccc(C)c3)c3ccccc32)cc1", "cell line": "L02", "test": "MTT", "conditions": "48 h", "endpoint": "IC50", "value": "10300 nM"}
{"SMILES": "C[C@H]1CNCCN1c1nccc(-c2noc([C@@]3(C)CCCc4sc(N)c(C#N)c43)n2)n1", "cell line": "BaF3", "conditions": "72 h", "endpoint": "EC50", "value": "1580 nM"}
{"SMILES": "O=C1Nc2ccccc2C1=Nc1ccccc1Br", "cell line": "L02", "test": "MTT", "conditions": "48 h", "endpoint": "IC50", "value": "31400 nM"}
{"SMILES": "C[C@H](Nc1ccc2c(c1)OCCn1cc(N3C(=O)OC[C@H]3C(F)F)nc1-2)C(N)=O", "cell line": "MFM-223", "test": "ATP luminescence", "conditions": "5 days", "endpoint": "EC50", "value": "1390 nM"}
{"SMILES": "Cc1ccc(CN2C(=O)C(=Nc3c(C(C)C)cccc3C(C)C)c3ccccc32)cc1", "cell line": "L02", "test": "MTT", "conditions": "48 h", "endpoint": "IC50", "value": "177000 nM"}
{"SMILES": "C[C@H]1CN(C)CCN1c1nccc(-c2noc3c2CCC[C@@]32CCCc3sc(N)c(C#N)c32)n1", "cell line": "BaF3", "conditions": "72 h", "endpoint": "EC50", "value": "479 nM"}
